ChEMBL document CHEMBL4364248, “Discovery of 1,2,4-oxadiazole-Containing hydroxamic acid derivatives as histone deacetylase inhibitors potential application in cancer therapy” (Eur J Med Chem, 2019)
pIC50: −log10 of the molar value.

Key:
[1] = AUC ( 0 to t) in Sprague-Dawley rat at 5 mg/kg, iv measured upto 24 hrs by LC-MS/MS analysis; assay type: ADME, organism-based; set-up: dose 5 mg/kg, time < 24 hr, route intravenous; conditions: in vivo
Summary of the method: (§1)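 SD rats (200-250 g), six per time point, given 5 mg/kg as a tail-vein bolus or orally. Blood was taken by cardiac puncture before dosing and at 5, 15, 30, 45 min and 1, 2, 4, 6, 8, 10, 12 and 24 h. Plasma was spun at 4000 g for 15 min at 4 °C and stored at -80 °C. Analysis was LC-MS/MS with multiple-reaction monitoring, followed by noncompartmental analysis.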

JeKo-1 [2] = assay: Induction of apoptosis in human JeKo1 cells assessed as early apoptotic cells at 10 nM after 48 hrs by annexin V-FITC/propidium iodide staining-based flow cytometric method (reference value: 3.34 %); assay type: functional
Summary of the method: (§2)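 Jeko-1 cells were grown in RPMI-1640 with 10% FBS at 37 °C under 5% CO2. They were exposed to 0, 10, 100 or 1000 nM for 48 h, then apoptosis induction was analysed.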

[3] = Volume of distribution at steady state in Sprague-Dawley rat at 5 mg/kg, po measured upto 24 hrs by LC-MS/MS analysis; assay type: ADME, organism-based; conditions: in vivo
Summary of the method: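 SD rats (200-250 g), six per time point, given 5 mg/kg orally; blood drawn by cardiac puncture at 0, 5, 15, 30, 45 min and 1, 2, 4, 6, 8, 10, 12, 24 h, held on ice. Plasma separated by centrifugation (4000 g, 15 min, 4 °C), stored at -80 °C, assayed by LC-MS/MS in multiple-reaction monitoring mode; parameters from noncompartmental analysis.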

Histone deacetylase 2 = Histone deacetylase 2 (Homo sapiens, UniProt Q92769); assay: Inhibition of recombinant full length human HDAC2 expressed in sf9 insect cells using Ac-peptide-AMC as substrate after 1 hr by fluorescence assay; assay type: cell-based
Chain of Histone deacetylase 2 (Q92769 whole entry): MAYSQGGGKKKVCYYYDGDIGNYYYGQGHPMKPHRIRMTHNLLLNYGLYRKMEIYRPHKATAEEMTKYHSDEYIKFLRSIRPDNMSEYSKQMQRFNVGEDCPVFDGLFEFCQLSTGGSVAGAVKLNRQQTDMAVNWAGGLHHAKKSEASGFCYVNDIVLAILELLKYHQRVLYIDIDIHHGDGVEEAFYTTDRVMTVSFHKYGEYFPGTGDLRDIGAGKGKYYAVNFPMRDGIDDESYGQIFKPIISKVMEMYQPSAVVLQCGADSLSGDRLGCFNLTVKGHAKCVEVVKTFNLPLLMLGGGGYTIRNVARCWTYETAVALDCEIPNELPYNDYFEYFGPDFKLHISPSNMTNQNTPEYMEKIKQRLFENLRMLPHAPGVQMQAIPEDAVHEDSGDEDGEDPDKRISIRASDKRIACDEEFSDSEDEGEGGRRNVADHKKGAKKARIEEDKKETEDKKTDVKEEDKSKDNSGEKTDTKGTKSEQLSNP

Histone deacetylase 8 = Histone deacetylase 8 (Homo sapiens, UniProt Q9BY41); assay: Inhibition of recombinant full length C-terminal His-tagged human HDAC8 expressed in baculovirus infected in Sf9 cells using Ac-peptide-AMC as substrate after 1 hr by fluorescence assay
Chain of Histone deacetylase 8 (Q9BY41 whole entry): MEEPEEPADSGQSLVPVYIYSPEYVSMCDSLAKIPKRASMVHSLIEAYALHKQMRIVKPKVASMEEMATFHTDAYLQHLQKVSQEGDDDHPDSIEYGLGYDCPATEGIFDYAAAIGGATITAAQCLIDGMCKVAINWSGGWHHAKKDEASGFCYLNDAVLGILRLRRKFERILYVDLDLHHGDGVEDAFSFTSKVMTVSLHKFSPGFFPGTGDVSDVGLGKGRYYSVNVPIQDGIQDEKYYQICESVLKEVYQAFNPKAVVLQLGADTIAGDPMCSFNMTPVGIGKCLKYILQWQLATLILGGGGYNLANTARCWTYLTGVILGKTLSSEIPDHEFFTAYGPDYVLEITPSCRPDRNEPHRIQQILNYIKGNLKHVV

[4] = Oral bioavailability in Sprague-Dawley rat at 5 mg/kg measured upto 24 hrs by LC-MS/MS analysis; assay type: ADME, organism-based; conditions: in vivo; summary of the method: as §1
JeKo-1 [5] = assay: Cell cycle arrest in human JeKo1 cells assessed as accumulation at G2/M phase at 100 nM after 24 hrs by propidium iodide staining based flow cytometric analysis (reference value: 10.71 %); assay type: functional
JeKo-1 [6] = assay: Induction of apoptosis in human JeKo1 cells assessed as necrotic cells at 10 nM after 48 hrs by annexin V-FITC/propidium iodide staining-based flow cytometric method (reference value: 2.03 %); assay type: functional; summary of the method: as §2
JeKo-1 [7] = assay: Cell cycle arrest in human JeKo1 cells assessed as accumulation at G2/M phase at 10 nM after 24 hrs by propidium iodide staining based flow cytometric analysis (reference value: 10.71 %); assay type: functional
[8] = Toxicity in NOD/SCID mouse xenografted with human Daudi cells assessed as organ damage at 10 mg/kg, iv treated on day 1,3 and 5 per week and measured for every 2 days by H and E staining based assay; assay type: organism-based; conditions: in vivo, 48 h
Summary of the method: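 Female NOD/SCID mice (5–6 weeks) bearing s.c. Daudi xenografts, six per group. Dosing was 10 mg/kg i.v. or 20 mg/kg p.o. in 8% HP-β-CD on days 1, 3 and 5 weekly. Behaviour was observed, and organ tissues were collected at sacrifice for H&E staining.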

[9] = Cmax in Sprague-Dawley rat at 5 mg/kg, po measured upto 24 hrs by LC-MS/MS analysis; assay type: ADME, organism-based; set-up: dose 5 mg/kg, route oral; conditions: in vivo; summary of the method: as §1
Histone deacetylase 1 = Histone deacetylase 1 (Homo sapiens, UniProt Q13547); assay: Inhibition of recombinant full length HDAC1 (unknown origin) using Ac-peptide-AMC as substrate after 1 hr by fluorescence assay
Chain of Histone deacetylase 1 (Q13547 whole entry): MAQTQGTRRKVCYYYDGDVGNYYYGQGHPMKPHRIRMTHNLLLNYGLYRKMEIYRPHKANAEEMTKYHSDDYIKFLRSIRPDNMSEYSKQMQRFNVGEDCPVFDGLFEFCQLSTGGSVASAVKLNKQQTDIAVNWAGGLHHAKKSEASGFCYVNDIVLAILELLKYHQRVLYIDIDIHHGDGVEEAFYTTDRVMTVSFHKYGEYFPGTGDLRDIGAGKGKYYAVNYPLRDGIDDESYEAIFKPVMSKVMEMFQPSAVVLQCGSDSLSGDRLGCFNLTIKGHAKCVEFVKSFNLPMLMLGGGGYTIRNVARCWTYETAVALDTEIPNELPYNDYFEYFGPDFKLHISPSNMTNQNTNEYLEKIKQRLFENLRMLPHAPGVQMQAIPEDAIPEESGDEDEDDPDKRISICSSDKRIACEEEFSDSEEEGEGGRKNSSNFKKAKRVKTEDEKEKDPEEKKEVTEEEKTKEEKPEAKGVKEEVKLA

MCF7 = assay: Antiproliferative activity against human MCF7 cells after 72 hrs by MTT assay; assay type: functional, cell-based; conditions: MCF7, 72 h
Raji = assay: Antiproliferative activity against human Raji cells after 72 hrs by MTT assay; assay type: functional, cell-based
JeKo-1 [10] = assay: Cell cycle arrest in human JeKo1 cells assessed as accumulation at S phase at 1000 nM after 24 hrs by propidium iodide staining based flow cytometric analysis (reference value: 26.13 %); assay type: functional
MM1.S = assay: Antiproliferative activity against human MM1S cells after 72 hrs by MTT assay; assay type: functional, cell-based
Histone deacetylase 4 = Histone deacetylase 4 (Homo sapiens, UniProt P56524); assay: Inhibition of recombinant full length human HDAC4 expressed in sf9 insect cells using Ac-peptide-AMC as substrate after 1 hr by fluorescence assay
Chain of Histone deacetylase 4 (P56524 whole entry): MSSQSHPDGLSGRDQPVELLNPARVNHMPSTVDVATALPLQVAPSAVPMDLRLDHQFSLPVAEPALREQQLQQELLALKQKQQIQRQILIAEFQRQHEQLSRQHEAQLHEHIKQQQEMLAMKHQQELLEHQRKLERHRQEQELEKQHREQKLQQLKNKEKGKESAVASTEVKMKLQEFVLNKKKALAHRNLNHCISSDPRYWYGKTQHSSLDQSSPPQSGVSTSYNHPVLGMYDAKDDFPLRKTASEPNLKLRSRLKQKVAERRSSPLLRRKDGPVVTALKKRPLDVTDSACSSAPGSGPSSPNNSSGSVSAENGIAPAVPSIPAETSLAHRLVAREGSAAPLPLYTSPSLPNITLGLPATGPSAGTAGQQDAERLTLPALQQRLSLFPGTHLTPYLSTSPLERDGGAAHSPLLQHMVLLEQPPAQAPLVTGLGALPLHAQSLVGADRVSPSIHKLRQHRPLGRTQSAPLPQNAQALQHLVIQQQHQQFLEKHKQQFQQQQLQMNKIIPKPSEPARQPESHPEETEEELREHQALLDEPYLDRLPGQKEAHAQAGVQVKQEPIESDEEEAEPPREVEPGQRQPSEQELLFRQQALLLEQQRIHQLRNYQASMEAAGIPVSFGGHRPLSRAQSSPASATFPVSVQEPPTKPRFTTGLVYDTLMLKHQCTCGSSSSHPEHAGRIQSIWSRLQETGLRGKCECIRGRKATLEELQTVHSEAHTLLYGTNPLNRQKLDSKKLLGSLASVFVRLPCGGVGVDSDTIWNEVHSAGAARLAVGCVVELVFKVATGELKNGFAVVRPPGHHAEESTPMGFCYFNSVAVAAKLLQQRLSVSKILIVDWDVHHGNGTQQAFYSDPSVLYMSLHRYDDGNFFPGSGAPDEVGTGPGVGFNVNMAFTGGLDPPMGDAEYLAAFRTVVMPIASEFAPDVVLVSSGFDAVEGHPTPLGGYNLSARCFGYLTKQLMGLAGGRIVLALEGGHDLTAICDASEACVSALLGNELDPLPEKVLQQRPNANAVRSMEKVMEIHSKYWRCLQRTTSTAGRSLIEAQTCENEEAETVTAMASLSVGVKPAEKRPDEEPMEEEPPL

[11] = molecular target: Protein deacetylase HDAC6 (Homo sapiens, UniProt Q9UBN7); assay: Inhibition of recombinant full length HDAC6 (unknown origin) using Ac-peptide-AMC as substrate after 1 hr by fluorescence assay
Chain of Protein deacetylase HDAC6 (Q9UBN7 whole entry): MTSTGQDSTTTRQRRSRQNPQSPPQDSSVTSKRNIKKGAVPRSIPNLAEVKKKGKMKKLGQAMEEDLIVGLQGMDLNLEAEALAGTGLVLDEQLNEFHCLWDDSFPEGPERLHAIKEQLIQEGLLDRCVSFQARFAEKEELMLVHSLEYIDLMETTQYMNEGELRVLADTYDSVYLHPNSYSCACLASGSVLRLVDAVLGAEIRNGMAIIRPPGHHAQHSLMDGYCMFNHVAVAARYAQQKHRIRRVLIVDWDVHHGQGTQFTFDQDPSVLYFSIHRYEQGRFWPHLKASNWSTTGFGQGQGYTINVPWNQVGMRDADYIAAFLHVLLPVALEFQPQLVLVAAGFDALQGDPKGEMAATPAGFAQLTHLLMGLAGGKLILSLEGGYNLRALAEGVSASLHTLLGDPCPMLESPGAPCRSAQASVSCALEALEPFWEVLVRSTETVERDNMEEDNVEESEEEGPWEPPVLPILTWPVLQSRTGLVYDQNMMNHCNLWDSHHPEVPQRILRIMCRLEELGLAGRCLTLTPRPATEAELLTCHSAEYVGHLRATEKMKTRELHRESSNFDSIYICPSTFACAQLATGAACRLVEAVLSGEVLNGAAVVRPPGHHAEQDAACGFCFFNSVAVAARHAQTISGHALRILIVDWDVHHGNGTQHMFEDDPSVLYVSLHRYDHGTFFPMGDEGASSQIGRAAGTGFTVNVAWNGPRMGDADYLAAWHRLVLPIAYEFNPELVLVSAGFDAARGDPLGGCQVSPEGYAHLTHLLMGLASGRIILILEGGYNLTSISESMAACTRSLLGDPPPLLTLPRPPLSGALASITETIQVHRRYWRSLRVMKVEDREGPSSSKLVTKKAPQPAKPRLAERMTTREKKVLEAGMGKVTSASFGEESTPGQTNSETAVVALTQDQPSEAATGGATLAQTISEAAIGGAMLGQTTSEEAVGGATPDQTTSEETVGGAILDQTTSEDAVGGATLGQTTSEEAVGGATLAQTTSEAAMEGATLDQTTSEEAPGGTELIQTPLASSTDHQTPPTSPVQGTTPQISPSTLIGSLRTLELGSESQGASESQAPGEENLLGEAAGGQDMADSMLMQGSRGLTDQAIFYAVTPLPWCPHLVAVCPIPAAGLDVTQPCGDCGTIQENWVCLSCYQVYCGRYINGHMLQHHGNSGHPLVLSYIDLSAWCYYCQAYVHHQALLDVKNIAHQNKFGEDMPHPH

[12] = AUC ( 0 to t) in Sprague-Dawley rat at 5 mg/kg, po measured upto 24 hrs by LC-MS/MS analysis; assay type: ADME, organism-based; set-up: dose 5 mg/kg, time < 24 hr, route oral; conditions: in vivo; summary of the method: as §1
JeKo-1 [13] = assay: Cell cycle arrest in human JeKo1 cells assessed as accumulation at S phase at 10 nM after 24 hrs by propidium iodide staining based flow cytometric analysis (reference value: 26.13 %); assay type: functional
[14] = Half life in Sprague-Dawley rat plasma at 5 mg/kg, po measured upto 24 hrs by LC-MS/MS analysis; assay type: ADME, organism-based; summary of the method: as §1
JeKo-1 [15] = assay: Cell cycle arrest in human JeKo1 cells assessed as accumulation at G1 phase at 1000 nM after 24 hrs by propidium iodide staining based flow cytometric analysis (reference value: 63.16 %); assay type: functional
JeKo-1 [16] = assay: Induction of apoptosis in human JeKo1 cells after 48 hrs by annexin V-FITC/propidium iodide staining-based flow cytometric method; assay type: functional, cell-based; summary of the method: as §2
A2780S = assay: Antiproliferative activity against human A2780S cells after 72 hrs by MTT assay; assay type: functional, cell-based
[17] = molecular target: Polyamine deacetylase HDAC10 (Homo sapiens, UniProt Q969S8); assay: Inhibition of recombinant N-terminal FLAG-tagged human HDAC10 (2 to 631 residues) expressed in baculovirus infected Sf9 cells using Ac-peptide-AMC as substrate after 1 hr by fluorescence assay
Chain of Polyamine deacetylase HDAC10 (Q969S8 whole entry, the tested form may be a part): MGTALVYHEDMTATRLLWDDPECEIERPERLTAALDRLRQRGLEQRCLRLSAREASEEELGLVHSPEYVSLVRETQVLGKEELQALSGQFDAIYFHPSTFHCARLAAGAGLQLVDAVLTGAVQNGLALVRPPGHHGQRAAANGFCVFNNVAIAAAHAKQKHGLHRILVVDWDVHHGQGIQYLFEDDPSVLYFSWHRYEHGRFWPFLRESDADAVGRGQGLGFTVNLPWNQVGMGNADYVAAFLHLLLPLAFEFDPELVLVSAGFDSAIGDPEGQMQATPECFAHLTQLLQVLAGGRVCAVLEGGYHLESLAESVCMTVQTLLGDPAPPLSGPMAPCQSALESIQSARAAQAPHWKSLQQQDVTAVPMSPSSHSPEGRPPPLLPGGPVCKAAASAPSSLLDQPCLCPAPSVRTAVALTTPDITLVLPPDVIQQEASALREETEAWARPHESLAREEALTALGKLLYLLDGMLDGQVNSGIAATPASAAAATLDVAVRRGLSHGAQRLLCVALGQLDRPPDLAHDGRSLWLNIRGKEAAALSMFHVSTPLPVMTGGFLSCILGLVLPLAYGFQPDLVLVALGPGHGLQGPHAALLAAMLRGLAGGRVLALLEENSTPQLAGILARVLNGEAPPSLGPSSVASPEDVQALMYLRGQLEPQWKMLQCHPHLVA

JeKo-1 [18] = assay: Cell cycle arrest in human JeKo1 cells assessed as accumulation at S phase at 100 nM after 24 hrs by propidium iodide staining based flow cytometric analysis (reference value: 26.13 %); assay type: functional
Daudi = assay: Antitumour activity against human Daudi cells xenografted in NOD/SCID mouse assessed as reduction in tumour growth at 20 mg/kg, po treated on day 1,3 and 5 per week and measured for every 2 days; assay type: functional; conditions: read-out: TGI
Summary of the method: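 Daudi cells (107 in 100 µL serum-free RPMI 1640) were injected s.c. into the right flank of 5–6 week female NOD/SCID mice. At 100–200 mm3, mice were randomized six per group. Dosing was 10 mg/kg i.v. or 20 mg/kg p.o. in 8% HP-β-CD on days 1, 3 and 5 each week. Tumors were measured by caliper every 2 days, with TV = length × width² × 0.5.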

[19] = Volume of distribution at steady state in Sprague-Dawley rat at 5 mg/kg, iv measured upto 24 hrs by LC-MS/MS analysis; assay type: ADME, organism-based; conditions: in vivo, read-out: Vdss; summary of the method: as §1

AUC(0-t) at 24 h [1]: 433 ng·h/mL | Vdss [3]: 29.13 L/kg | pIC50 (Histone deacetylase 2): 8.44 | pIC50 (Histone deacetylase 8): 6.59 | bioavailability [4]: 53.5% | Cmax [9]: 241 ng/mL | pIC50 (Histone deacetylase 1): 8.74 | pIC50 (MCF7): 7.84 | pIC50 (Raji): 7.92 | pIC50 (MM1.S): 8.01 | pIC50 (Histone deacetylase 4): 6.33 | pIC50 [11]: 7.25 | AUC(0-t) at 24 h [12]: 232 ng·h/mL | half-life [14]: 1.01 h | pIC50 (A2780S): 7.40 | pIC50 [17]: 6.99 | Vd [19]: 6.33 L/kg
SMILES: Cc1ccc(CN2CCC(c3noc(CN(C)c4ncc(C(=O)NO)cn4)n3)CC2)cc1
Activity (JeKo-1 [2]): 5.57% | Activity (JeKo-1 [5]): 10.77% | Activity (JeKo-1 [6]): 0.39% | Activity (JeKo-1 [7]): 9.1% | Activity [8]: Non-Toxic | Activity (JeKo-1 [10]): 12.82% | Activity (JeKo-1 [13]): 24% | Activity (JeKo-1 [15]): 82.86% | Activity (JeKo-1 [16]): Dose-dependent effect | Activity (JeKo-1 [18]): 8.5% | inhibition in vivo at 20 mg/kg (Daudi): 53.8%
